Measurements taken from ChEMBL document CHEMBL1126807, “Inhibition of bone resorption by H+/K(+)-ATPase inhibitors” (J Med Chem, 1993).
Blank lines part the entries; values can stand above or below the compound they belong to.

How the values were obtained:
[1] = Tested for the inhibition of reversibility of hog gastric H+/K+-ATPase at 0.05 uM (200-fold dilution after pre-incubation); type: functional, Sus scrofa, Stomach; parameters: scale not given: the % may be the effect or the level left
[2] = Tested for the inhibition of reversibility of hog gastric H+/K+-ATPase at 10 uM; type: functional, Sus scrofa, Stomach; parameters: scale not given: the % may be the effect or the level left
[3] = Tested for reversible inhibition against gastric H+/K+-ATPase isolated from porcine gastric microsomes; value ranges from […]; type: functional, Sus scrofa, Stomach
Rattus norvegicus [4] = species on record: Rattus norvegicus; experiment: Tested for the inhibition of bone resorption by measuring mean pit size at 10 e -5 M (sd 1012); type: functional
Method in brief: (§1)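 Osteoclasts mechanically disaggregated from neonatal rat long bones into Hepes-buffered medium 199, settled 30 s, allowed to attach to bone slices (2.5 mm²) for 15 min at 37 °C, washed, then cultured overnight in 10% newborn calf serum in Hanks-buffered MEM with or without drug. Cells removed with 10% NaOCl, slices gold-coated, entire surface scanned by SEM for pit number, pit size and resorbed plan area. Student's t-test.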

Rattus norvegicus [5] = species on record: Rattus norvegicus; experiment: Tested for the inhibition of bone resorption by measuring mean pit size at 10 e -6 M (sd 963); type: functional; method in brief: as §1
Rattus norvegicus [6] = species on record: Rattus norvegicus; experiment: Tested for the inhibition of bone resorption in neonatal rat long bones by measuring mean pit size at 10 e -8 M (sd 1498); type: functional; method in brief: as §1
Rattus norvegicus [7] = species on record: Rattus norvegicus; experiment: Tested for the inhibition of bone resorption by measuring mean total resorption at 10 e -5 M (sd 2675); type: functional; method in brief: as §1
Rattus norvegicus [8] = species on record: Rattus norvegicus; experiment: Tested for the inhibition of bone resorption in neonatal rat long bones by measuring mean total resorption at 10 e -6 M (sd 4446); type: functional; method in brief: as §1
Rattus norvegicus [9] = species on record: Rattus norvegicus; experiment: Tested for the inhibition of bone resorption in neonatal rat long bones by measuring mean total resorption at 10 e -7 M (sd 4081); type: functional; method in brief: as §1
Rattus norvegicus [10] = species on record: Rattus norvegicus; experiment: Tested for the inhibition of bone resorption in neonatal rat long bones by measuring mean total resorption at 10 e -8 M (sd 7210); type: functional; method in brief: as §1
Rattus norvegicus [11] = species on record: Rattus norvegicus; experiment: Tested for the inhibition of bone resorption by measuring number of pits/slice at 10 e -5 M (sd 2.74); type: functional; method in brief: as §1
Rattus norvegicus [12] = species on record: Rattus norvegicus; experiment: Tested for the inhibition of bone resorption by measuring number of pits/slice at 10 e -6 M (sd 3.87); type: functional; method in brief: as §1
Rattus norvegicus [13] = species on record: Rattus norvegicus; experiment: Tested for the inhibition of bone resorption by measuring number of pits/slice at 10 e -7 M (sd 3.53); type: functional; method in brief: as §1
Rattus norvegicus [14] = species on record: Rattus norvegicus; experiment: Tested for the inhibition of bone resorption by measuring number of pits/slice at 10 e -8 M (sd 4.87); type: functional; method in brief: as §1
Rattus norvegicus [15] = species on record: Rattus norvegicus; experiment: Tested for inhibition of bone resorption by osteoclasts in a bone slice assay in rats at 10 e -7 M; type: functional; method in brief: as §1
[16] = Tested for the inhibition of reversibility of hog gastric H+/K+-ATPase at 0.01 uM (200-fold dilution after pre-incubation); type: functional, Sus scrofa, Stomach; parameters: scale not given: the % may be the effect or the level left
[17] = Tested for the inhibition of reversibility of hog gastric H+/K+-ATPase at 2 uM; type: functional, Sus scrofa, Stomach; parameters: scale not given: the % may be the effect or the level left
[18] = Tested for reversible inhibition against gastric H+/K+-ATPase isolated from porcine gastric microsomes; value ranges from 3-10 uM; type: functional, Sus scrofa, Stomach
Rattus norvegicus [19] = species on record: Rattus norvegicus; experiment: Tested for the inhibition of bone resorption by measuring mean pit size at 10 e -5 M (sd 562); type: functional; method in brief: as §1
Rattus norvegicus [20] = species on record: Rattus norvegicus; experiment: Tested for the inhibition of bone resorption by measuring mean pit size at 10 e -6 M (sd 814); type: functional; method in brief: as §1
Rattus norvegicus [21] = species on record: Rattus norvegicus; experiment: Tested for the inhibition of bone resorption by measuring mean pit size at 10 e -7 M (sd 1032); type: functional; method in brief: as §1
Rattus norvegicus [22] = species on record: Rattus norvegicus; experiment: Tested for the inhibition of bone resorption by measuring mean pit size at 10 e -8 M (sd 1092); type: functional; method in brief: as §1
Rattus norvegicus [23] = species on record: Rattus norvegicus; experiment: Tested for the inhibition of bone resorption by measuring mean total resorption at 10 e -5 M (sd 1111); type: functional; method in brief: as §1
Rattus norvegicus [24] = species on record: Rattus norvegicus; experiment: Tested for the inhibition of bone resorption by measuring mean total resorption at 10 e -6 M (sd 3349); type: functional; method in brief: as §1
Rattus norvegicus [25] = species on record: Rattus norvegicus; experiment: Tested for the inhibition of bone resorption by measuring mean total resorption at 10 e -7 M (sd 4088); type: functional; method in brief: as §1
Rattus norvegicus [26] = species on record: Rattus norvegicus; experiment: Tested for the inhibition of bone resorption by measuring mean total resorption at 10 e -8 M (sd 5079); type: functional; method in brief: as §1
Rattus norvegicus [27] = species on record: Rattus norvegicus; experiment: Tested for the inhibition of bone resorption by measuring number of pits/slice at 10 e -5 M (sd 1.88); type: functional; method in brief: as §1
Rattus norvegicus [28] = species on record: Rattus norvegicus; experiment: Tested for the inhibition of bone resorption by measuring number of pits/slice at 10 e -6 M (sd 3.46); type: functional; method in brief: as §1
Rattus norvegicus [29] = species on record: Rattus norvegicus; experiment: Tested for the inhibition of bone resorption by measuring number of pits/slice at 10 e -7 M (sd 3.94); type: functional; method in brief: as §1
Rattus norvegicus [30] = species on record: Rattus norvegicus; experiment: Tested for the inhibition of bone resorption by measuring number of pits/slice at 10 e -8 M (sd 5.51); type: functional; method in brief: as §1
Rattus norvegicus [31] = species on record: Rattus norvegicus; experiment: Tested for inhibition of bone resorption by osteoclasts in a bone slice assay in rats at 10 e -5 M; type: functional; method in brief: as §1

IC50 [3]: 10 µM | IC50 (Rattus norvegicus [15]): 2000 nM
SMILES: CCOC(=O)CCC(=O)c1cnc2c(OC)cccc2c1Nc1ccccc1C
Activity [1]: 100% | Activity [2]: 60% | Mean pit size (Rattus norvegicus [4]): 948 µm² | Mean pit size (Rattus norvegicus [5]): 1190 µm² | Mean pit size (Rattus norvegicus [6]): 1450 µm² | Mean total resorption (Rattus norvegicus [7]): 2040 um2 | Mean total resorption (Rattus norvegicus [8]): 4040 um2 | Mean total resorption (Rattus norvegicus [9]): 4790 um2 | Mean total resorption (Rattus norvegicus [10]): 8400 um2 | No. of pits/slice (Rattus norvegicus [11]): 2.22 | No. of pits/slice (Rattus norvegicus [12]): 3.39 | No. of pits/slice (Rattus norvegicus [13]): 4.67 | No. of pits/slice (Rattus norvegicus [14]): 5.89

IC50 [18]: 3000 nM | IC50 (Rattus norvegicus [31]): 4 µM
SMILES: CCOC(=O)c1cnc2c(OC)cccc2c1Nc1ccccc1C
Activity [16]: 90% | Activity [17]: 66% | Mean pit size (Rattus norvegicus [19]): 477 µm² | Mean pit size (Rattus norvegicus [20]): 798 µm² | Mean pit size (Rattus norvegicus [21]): 919 µm² | Mean pit size (Rattus norvegicus [22]): 926 µm² | Mean total resorption (Rattus norvegicus [23]): 1270 um2 | Mean total resorption (Rattus norvegicus [24]): 7300 um2 | Mean total resorption (Rattus norvegicus [25]): 9060 um2 | Mean total resorption (Rattus norvegicus [26]): 8740 um2 | No. of pits/slice (Rattus norvegicus [27]): 2.67 | No. of pits/slice (Rattus norvegicus [28]): 9.17 | No. of pits/slice (Rattus norvegicus [29]): 9.5 | No. of pits/slice (Rattus norvegicus [30]): 9.83
